The values that follow come from ChEMBL document CHEMBL4622915, “Design and synthesis of C-12 dithiocarbamate andrographolide analogues as an anticancer agent” (Bioorg Med Chem Lett, 2020).

Type in all cases: functional, cell-based
The nature of assay [1]: Anticancer activity against rat ASK cells assessed as reduction in cell viability measured after 72 hrs by SRB assay. Put shortly:
(§1)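 Adherent cells seeded at 10^4 cells/well and exposed 72 h to compound at 0.1–50 μM, dissolved in DMSO (less than 0.05%). Ellipticine served as positive control. Afterwards cells washed, fixed with TCA, stained with 0.4% SRB in 1% acetic acid. Bound dye extracted and OD read at 515 nm; IC50 derived.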

Another assay relates to KB. Put plainly: Anticancer activity against human KB cells assessed as reduction in cell viability measured after 72 hrs by SRB assay. In a few lines: as §1
For the next assay, the system named is A549. Put plainly: Anticancer activity against human A549 cells assessed as reduction in cell viability measured after 72 hrs by SRB assay. The conditions noted are these: A549, 72 h. In a few lines:
as §1
Background: In SRB staining, fixed cells bind dye roughly in proportion to their protein.

For a further assay, the system named is HuCC-A1. Kind of assay: Anticancer activity against human HuCCa1 cells assessed as reduction in cell viability measured after 72 hrs by SRB assay. The conditions noted are these: HuCC-A1, 72 h. In a few lines: as §1
Assay [2] is described as follows: Anticancer activity against human KKU-M213 cells assessed as reduction in cell viability measured after 72 hrs by SRB assay. The conditions noted are these: KKU-M213, 72 h. In a few lines: as §1
Another assay has as its system MCF7. Put plainly: Anticancer activity against human MCF7 cells assessed as reduction in cell viability measured after 72 hrs by SRB assay. Particulars: MCF7, 72 h. Put shortly:
as §1

The test system of another assay is HT-29. Kind of assay: Anticancer activity against human HT-29 cells assessed as reduction in cell viability measured after 72 hrs by SRB assay. The conditions noted are these: HT-29, 72 h. Put shortly:
as §1

In another assay the test system is P388. Kind of assay: Anticancer activity against mouse P388 cells assessed as reduction in cell viability measured after 48 hrs by SRB assay. Particulars: P388, 48 h. Put shortly: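 Suspension cells seeded at 10^4 cells/well and exposed 48 h to compound at 0.1–50 μM, dissolved in DMSO (less than 0.05%). Ellipticine served as positive control. Then washed, TCA-fixed, stained with 0.4% SRB in 1% acetic acid. Protein-bound dye extracted and absorbance read at 515 nm; IC50 taken.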

Assay [3] can be described thus: Anticancer activity against human KKU055 cells assessed as reduction in cell viability measured after 72 hrs by SRB assay. Put shortly:
as §1

As to `C=C1CC[C@@H]2[C@](C)(COC(C)=O)[C@H](OC(C)=O)CC[C@@]2(C)[C@@H]1C[C@H](SC(=S)N1CCc2ccccc2C1)C1=CCOC1=O`, the IC50 worked out at 20.1 µM in [1]; 25 µM in the assay with KB; 25.1 µM in the assay with A549; 7.19 µM in the assay with HuCC-A1; 5.59 µM in assay [2]; 3.95 µM with MCF7. Besides, the IC50 turned out to be 7.08 µM in the assay with HT-29, 4.38 µM in the assay on P388 and 5.55 µM in assay [3].

Consider `C=C1CC[C@@H]2[C@](C)(COC(C)=O)[C@H](OC(C)=O)CC[C@@]2(C)[C@@H]1C[C@H](SC(=S)N1CCC(Cc2ccccc2)CC1)C1=CCOC1=O`, for which the IC50 in assay [1] stood at 28.5 µM; with KB, 33.6 µM; with A549, 29.1 µM; with HuCC-A1, 19.7 µM; in assay [2], 6.76 µM; with MCF7 it was 5.46 µM. Also, the IC50 turned out to be 15.3 µM with HT-29, 4.85 µM in the assay with P388 and 6.42 µM in assay [3].

Consider `C=C1CC[C@@H]2[C@](C)(COC(C)=O)[C@H](OC(C)=O)CC[C@@]2(C)[C@@H]1C[C@H](SC(=S)N(Cc1ccccc1)Cc1ccccc1)C1=CCOC1=O`, for which the IC50 in [1] worked out at 7.22 µM; in the assay with KB it was 8.66 µM; in the assay on A549, 22.9 µM; with HuCC-A1, 7.64 µM; in assay [2] it was 5.67 µM; in the assay with MCF7 it was 4.76 µM. Besides, the IC50 with HT-29 came to 6.54 µM; with P388, 4.94 µM; in [3], 6.02 µM.

Turning to `C=C1CC[C@@H]2[C@](C)(COC(C)=O)[C@H](OC(C)=O)CC[C@@]2(C)[C@@H]1C[C@H](SC(=S)N1CCc2ccccc2C1c1ccccc1)C1=CCOC1=O` (some centres undefined), the IC50 stood at 23.4 µM in assay [1]; 18.1 µM in the assay with KB; 29.8 µM in the assay with A549; 9.39 µM in the assay with HuCC-A1; 6.81 µM in [2]; 5.6 µM in the assay on MCF7. The IC50 with HT-29 was found to be 9.63 µM; in the assay on P388, 5.33 µM; in assay [3], 6.44 µM.

For the compound `C=C1CC[C@@H]2[C@](C)(CO)[C@H](O)CC[C@@]2(C)[C@@H]1C/C=C1/C(=O)OC[C@H]1O` [ANDROGRAPHOLIDE], the IC50 in assay [1] is 34.8 µM; with KB it was 31.7 µM; in the assay with A549 it was 32 µM; with HuCC-A1 it was 23.6 µM; in [2], 9.36 µM; in the assay with MCF7, 8.48 µM. Moreover, the IC50 in the assay on HT-29 came out at 8.91 µM; with P388 it was 6.52 µM; in assay [3] it was 17.7 µM.

With `Cc1c2ccncc2c(C)c2c1[nH]c1ccccc12` [ELLIPTECINE], the concentration for half-maximal inhibition (IC50) in assay [1] was 2.19 µM; in the assay with KB it was 1.92 µM; with A549 it was 2.25 µM; in the assay with HuCC-A1 it was 2.43 µM; in assay [2] it was 1.81 µM; in the assay on MCF7, 1.79 µM. Also, the IC50 in the assay with HT-29 was found to be 2.16 µM; in the assay with P388, 1.79 µM; in [3], 2.43 µM.

By IC50 is commonly meant the concentration that gives 50% inhibition.
